Measured values collected from several papers.
Compare with care: the assays were run in different laboratories.
Effect on: cell growth or viability

| Compound | cell line | technique | time | CC50 [µM] |
| --- | --- | --- | --- | --- |
| Nc1nc(O)c2ncn(COC(CO)CO)c2n1 | HEL |  | 72 h | 63 |
| CCOP(=O)(OCC)[C@@H]1C[C@H](n2cc(Cn3ccc(=O)[nH]c3=O)nn2)ON1C (racemic) | HEL |  | 72 h | > 100 |
| C[C@H](NC(=O)[C@]1(Cc2ccccc2)CCN1C(=O)OCc1ccccc1)C(=O)NC(C)(C)C | HEL |  | 72 h | > 100 |
| Cc1nc2ccc(Cl)cn2c1C(=O)N1CCN(Cc2cn(-c3ccc(F)cc3)nn2)CC1 | HeLa | resazurin |  | > 100 |
| CCOP(=O)(OCC)[C@@H]1C[C@H](n2cc(Cn3cc(C)c(=O)[nH]c3=O)nn2)ON1C (racemic) | HEL |  | 72 h | > 100 |
| Cc1nc2ccc(Cl)cn2c1C(=O)N1CCN(CCn2cc(C3CC3)nn2)CC1 | HeLa | resazurin |  | > 100 |
| COc1ccc(S(=O)(=O)ON=C2C=C(C)C(=O)C(C)=C2)cc1 | HPAC |  |  | > 30 |
| O=c1[nH]c(=O)c2ncn(CCOCP(=O)(O)O)c2[nH]1 | HEL |  | 72 h | 111 |
| CCOP(=O)(OCC)[C@@H]1C[C@@H](n2cc(Cn3cnc4c(N)ncnc43)nn2)ON1C (racemic) | HEL |  | 72 h | > 100 |
| Cc1ccn2c(C(=O)N3CCN(Cc4cn(-c5ccccc5Cl)nn4)CC3)c(C)nc2c1 | HeLa | resazurin |  | > 100 |
| O=c1[nH]c(=O)c2ncn(C[C@@H](CO)OCP(=O)(O)O)c2[nH]1 | HEL |  | 72 h | > 300 |
